Data from ChEMBL document CHEMBL1156470, “Inhibition of the activation of multiple serine proteases with a cathepsin C inhibitor requires sustained exposure to prevent pro-enzyme processing” (J Biol Chem, 2007).
The source made the active and inactive calls. The rule behind the calls is not given here.

Columns and labels:
Dipeptidyl peptidase 1 [1] = biological target: T1, Dipeptidyl peptidase 1 (Homo sapiens, UniProt P53634); test: Inhibition of human recombinant cathepsin C after 10 mins
Procedure, shortened: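 Recombinant human cathepsin C at 1 nM in 25 mM MES pH 6.0, 50 mM NaCl, 5 mM DTT, with 50 μM Gly-Arg-AMC (twice Km). Enzyme preincubated with inhibitor 10 min, then substrate added, at room temperature. Fluorogenic AMC release.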

Cathepsin S = Cathepsin S (Homo sapiens, UniProt P25774); test: Inhibition of human recombinant cathepsin S after 10 mins
U-937 = test: Cytotoxicity against human U937 cells at 30 uM after 72 hrs annexin-V propidium iodide method; format: functional
Procedure, shortened: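 U937 plated at 0.4×10^6 cells/ml, compound in Me₂SO (final 0.5%). Cells harvested and re-seeded every 24 h in medium with freshly added inhibitor, for 72 h. Viability by annexin V-FITC/propidium iodide two-colour flow cytometry; cells negative for both stains counted viable.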

Dipeptidyl peptidase 1 [2] = biological target: T1, Dipeptidyl peptidase 1; test: Inhibition of intracellular cathepsin C active site in human U937 cells assessed as reduction of Ala-4[125I]Phe-DMK labeled 23 kDa protein at 10 uM by autoradiography based pulse chase assay; format: cell-based; details: U-937
Procedure, shortened: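 U937 cells (200,000) preincubated 30 min with 10 μM competitor or 0.5% Me₂SO, then labelled 15 min with 0.5 nM Ala-4-[¹²⁵I]Phe-DMK. Quenched with 1 μM unlabelled probe, washed, and lysed in 20 mM MES pH 6.0, 50 mM NaCl, 0.5% NP-40. Run on reducing 10–20% SDS-PAGE; film exposed 6–24 h.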

Cathepsin G [3] = biological target: T2, Cathepsin G (Homo sapiens, UniProt P08311); test: Blockade of cathepsin G processing in human U937 cells by densitometry; format: cell-based, U-937
T2 sequence (P08311 whole entry): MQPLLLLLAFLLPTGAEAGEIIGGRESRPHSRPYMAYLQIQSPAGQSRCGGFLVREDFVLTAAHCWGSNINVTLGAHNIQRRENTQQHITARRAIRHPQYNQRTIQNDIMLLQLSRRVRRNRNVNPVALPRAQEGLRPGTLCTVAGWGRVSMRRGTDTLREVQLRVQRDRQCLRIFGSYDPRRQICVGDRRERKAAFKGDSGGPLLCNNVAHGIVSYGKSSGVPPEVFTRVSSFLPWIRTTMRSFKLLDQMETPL
Procedure, shortened: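 U937 cells washed, plated at 2×10^6 cells/ml in methionine/glutamine-free RPMI, inhibitor or 0.5% Me₂SO added during 30 min starvation, pulsed with [³⁵S]methionine (10 μCi/ml) 30 min, re-seeded in complete medium with inhibitor and chased 3 h. Lysates bound to aprotinin-agarose 1 h at room temperature, SDS-PAGE and fluorography. CG band quantitated by densitometry as % inhibition vs vehicle.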

[4] = biological target: T3, Cathepsin G (Mus musculus) (UniProt P28293); test: Inhibition of cathepsin G activity in beta-estradiol differentiated mouse EcoM-G cells at 10 uM after 3 days in the absence of estradiol; format: cell-based
T3 sequence (whole entry): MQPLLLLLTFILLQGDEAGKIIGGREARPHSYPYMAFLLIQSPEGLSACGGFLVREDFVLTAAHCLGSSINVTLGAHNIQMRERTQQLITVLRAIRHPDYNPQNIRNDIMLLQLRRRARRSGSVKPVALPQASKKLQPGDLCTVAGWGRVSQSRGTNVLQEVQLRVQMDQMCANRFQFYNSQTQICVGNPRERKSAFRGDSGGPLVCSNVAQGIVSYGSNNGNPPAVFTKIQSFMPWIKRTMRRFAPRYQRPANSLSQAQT
Procedure, shortened: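 EcoM-G cells seeded without β-estradiol to differentiate. 10 μM compound or vehicle added 24 h after estrogen removal, and aliquots taken over time up to 3 days. CG activity in extracts measured with 1 mM Suc-Ala-Ala-Pro-Phe-pNA, absorbance at 405 nm over 5 min, in 100 mM Tris pH 7.5, 1 M NaCl.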

Cathepsin G [5] = biological target: T4, Cathepsin G (Mus musculus, UniProt P28293); test: Inhibition of cathepsin G activation in beta-estradiol differentiated mouse EcoM-G cells after 24 hrs; format: cell-based
T4 sequence (P28293 whole entry): T3 sequence (whole entry)
Procedure, shortened: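 EcoM-G cells (cultures <3 months old) washed and seeded at 0.5×10^6 cells/ml without β-estradiol. After 24 h, compound added in Me₂SO (final 0.5%), then cells differentiated a further 24 h, harvested and lysed. NE assayed with 400 μM MeOSuc-AAPV-AMC, CG with 1 mM Suc-AAPF-pNA (405 nm, 5 min), Pr-3 with 10 μM internally quenched substrate (ex 328/em 393 nm), all from the same lysates. IC50 from four-parameter Hill fit.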

[6] = biological target: T5, Neutrophil elastase (Mus musculus) (UniProt Q3UP87); details: EcoM-G, 1 uM
T5 sequence (whole entry): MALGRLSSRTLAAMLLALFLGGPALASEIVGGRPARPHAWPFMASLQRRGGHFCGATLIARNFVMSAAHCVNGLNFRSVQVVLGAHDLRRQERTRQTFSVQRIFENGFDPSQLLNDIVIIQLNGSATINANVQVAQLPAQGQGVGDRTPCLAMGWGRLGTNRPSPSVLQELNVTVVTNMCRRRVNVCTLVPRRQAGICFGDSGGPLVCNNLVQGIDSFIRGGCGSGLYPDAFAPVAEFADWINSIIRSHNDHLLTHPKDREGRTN

[7] = biological target: T5, Neutrophil elastase (Mus musculus); details: EcoM-G, 1 uM; remark: listed apart in the source

T1 sequence (P53634 25-134 limits assumed): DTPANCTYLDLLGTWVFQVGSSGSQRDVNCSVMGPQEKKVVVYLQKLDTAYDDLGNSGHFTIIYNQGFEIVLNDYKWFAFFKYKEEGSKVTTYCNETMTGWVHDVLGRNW
T1 sequence (P53634 231-394 limits assumed): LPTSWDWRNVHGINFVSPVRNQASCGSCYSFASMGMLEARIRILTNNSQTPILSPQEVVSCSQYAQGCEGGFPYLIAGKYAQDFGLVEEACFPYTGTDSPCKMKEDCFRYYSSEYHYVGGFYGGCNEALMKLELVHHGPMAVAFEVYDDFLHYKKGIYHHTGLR
T1 sequence (P53634 395-463 limits assumed): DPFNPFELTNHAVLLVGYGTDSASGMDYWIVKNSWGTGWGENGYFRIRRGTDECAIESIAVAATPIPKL
Cathepsin S, sequence (P25774 whole entry): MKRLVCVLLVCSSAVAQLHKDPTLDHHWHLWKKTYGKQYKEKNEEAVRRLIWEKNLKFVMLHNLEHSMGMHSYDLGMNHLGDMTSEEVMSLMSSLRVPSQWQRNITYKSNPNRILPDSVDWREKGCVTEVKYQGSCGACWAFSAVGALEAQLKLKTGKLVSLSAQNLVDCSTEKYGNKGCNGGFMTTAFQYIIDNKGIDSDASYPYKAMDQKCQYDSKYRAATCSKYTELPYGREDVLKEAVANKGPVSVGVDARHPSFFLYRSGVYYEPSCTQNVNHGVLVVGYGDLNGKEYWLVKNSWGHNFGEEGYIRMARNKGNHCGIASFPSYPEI

N#C[C@@]1(NC(=O)[C@@H](N)Cc2cccs2)C[C@@H]1c1ccccc1.O=C(O)C(F)(F)F
IC50 (Dipeptidyl peptidase 1 [1]): 14 nM | IC50 (Cathepsin S): 5900 nM | Activity (U-937): 100% | Activity (Dipeptidyl peptidase 1 [2]): Active | IC50 (Cathepsin G [3]): 150 nM | Activity [4]: Active | IC50 (Cathepsin G [5]): 480 nM | inhibition [6]: > 90% | inhibition [7]: 80%
